Measurements from ChEMBL document CHEMBL1122539, “3-Substituent effect and 3-methylene substituent effect on the structure-reactivity relationship of 7 beta-(acylamino)-3-cephem-4-carboxylic acid derivatives studied by carbon-13 and IR spectroscopies” (J Med Chem, 1984).

Columns and labels:
[1] = Geometrical mean of MIC calculated from MIC values for Escherichia coli NIHJ JC-2 and Klebsiella pneumoniae SRL-1; format: functional
In short: (§1)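 Agar dilution on sensitivity test agar with serial twofold antibiotic dilutions. Overnight tryptosoy broth cultures of E. coli NIHJ JC-2 and K. pneumoniae SRL-1 were diluted to about 10^6 cells/mL in the same broth, and one loopful was inoculated. Plates were incubated at 37 °C for 18–20 h. MIC was the lowest concentration inhibiting visible growth. The value is the geometric mean of the two strains' MICs.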

[2] = Rate constant (Kobs) obtained from IR spectroscopy
[3] = Dissociation constant (Kobs) obtained from IR spectroscopy; f = Not detected; format: physicochemical
[4] = Geometrical mean of MIC calculated from MIC values for Escherichia coli NIHJ JC-2 and Klebsiella pneumoniae SRL-1.; format: functional; in short: as §1

O=C(Cc1ccccc1)NC1C(=O)N2C(C(=O)[O-])=CCSC12.[Na+] (stereo not given)
MIC [1]: 8.85 µg/mL | 10^2 kobsd (h^-1) [2]: 3.1 hr-1

CS(=O)(=O)OC1=C(C(=O)[O-])N2C(=O)C(NC(=O)Cc3ccccc3)C2SC1.[Na+] (stereo not given)
MIC [1]: 8.84 µg/mL | 10^2 kobsd (h^-1) [2]: 46.5 hr-1

CC(=O)OCC1=C(C(=O)[O-])N2C(=O)C(NC(=O)Cc3cccs3)C2SC1.[Na+] (stereo not given)
MIC [1]: 25 µg/mL | 10^2 kobsd (h^-1) [2]: 11.1 hr-1

COC1=C(C(=O)[O-])N2C(=O)C(NC(=O)Cc3ccccc3)C2SC1.[Na+] (stereo not given)
Log k [3]: Not detected | MIC [4]: 17.7 µg/mL

CC1=C(C(=O)[O-])N2C(=O)C(NC(=O)Cc3ccccc3)C2SC1.[Na+] (stereo not given)
MIC [1]: 70.7 µg/mL | 10^2 kobsd (h^-1) [2]: 1.36 hr-1

O=C(Cc1ccccc1)NC1C(=O)N2C(C(=O)[O-])=C(Cl)CSC12.[Na+] (stereo not given)
MIC [1]: 12.5 µg/mL | 10^2 kobsd (h^-1) [2]: 15.2 hr-1

CCOC(=O)CC1=C(C(=O)[O-])N2C(=O)C(NC(=O)Cc3ccccc3)C2SC1.[Na+] (stereo not given)
MIC [1]: > 100 µg/mL | 10^2 kobsd (h^-1) [2]: 1.82 hr-1

O=C(Cc1cccs1)[N-]C1C(=O)N2C(C(=O)[O-])=C(C[n+]3ccccc3)CSC12.[Na+] (stereo not given)
10^2 kobsd (h^-1) [2]: 47.3 obs
